High-throughput results (PubChem)
A selection: hits, their analogues and other compounds. The true share with any hit is near 5.1%.
STAT3 inh = inhibitors of IL-6 induced STAT3 signaling | 0.89% of 190,000 active | AID 862 | U3A cells, IL-6 STAT3-luciferase reporter, luminescence; host cell line lacks STAT1 | inhibition, % at 5.5 µM;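 active = inhibition above the mean inhibition across all screened compounds plus 3 SD, cut at about 44% in these data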;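 also: 0% = DMSO only wells and 100% = 100 µM nifuroxazide control wells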
STAT1 act = activators of IFN-gamma induced STAT1 signaling | NIH 3T3 STAT1-luciferase reporter, luminescence; 100% = IFN-gamma alone, no compound | activation (% of control), % at 5.5 µM | 2.6% of 200,000 active;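 active = activation above the screen-wide mean activation plus 3 SD, cut at about 130% in these data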;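 also: raw ratio to IFN-gamma control signal so 100% means no change and 0% no light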
STAT3 activator = STAT3 signaling activation; U3A cells, IL-6 STAT3-luciferase reporter, luminescence; 100% = signal with IL-6 EC80 alone; activation (% of control), % at 5.6 µM; 0.91% of 190,000 active; AID 871;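 active = activation above the screen-wide mean of compound activation plus 3 SD, cut at about 130% in these data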;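 also: 0% = background luminescence of wells with medium and substrate only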
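Test system: STAT3-luciferase reporter U3A cells; Detection: reporter luminescence signal; Times: 1 h compound pre-exposure, 6 h IL-6 stimulation, 37 °C; Benchmarks: IL-6-only high control; Also added: IL-6 stimulus at 33 ng/mL final.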
APP 5'UTR act = APP 5'UTR luciferase reporter activation. 1% of 190,000 active. SH-SY5Y APP 5'UTR luciferase reporter, luminescence; zero percent = DMSO vehicle wells. activation, % at 2 µM;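 active = activation above a set limit, based on mean plus 3 SD of controls, cut at about 140% in these data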
STAT1 blocker = STAT1 signaling inhibition; inhibition, % at 5.5 µM; AID 920; NIH 3T3 STAT1-luciferase reporter, IFN-gamma, luminescence; 0.35% of 200,000 active;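 active = inhibition above a set limit, the mean inhibition across all tested compounds plus 3 SD, cut at about 34% in these data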;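 also: 0% = IFN-gamma with DMSO and 100% = IFN-gamma with 300 µM nifuroxazide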
NF-kB expr up = NF-kB expression increase, human neuronal cells. 1.6% of 190,000 active. fold change at 12.5 µM. NF-kB reporter expression; active compounds read high; in the data active = fold change above about 3.3
An asterisk follows results filed as active; . = not tested or not shown.

SMILES | STAT3 inh | STAT1 act | STAT3 activator | APP 5'UTR act | STAT1 blocker | NF-kB expr up
C[N+]1(C2CCC3CCCC2C3O)CCCCC1 (configuration not stated) | 3 | 95 | 99 | 1 | 3 | 0.98
CCOc1ccc(-n2c(=O)c3sccc3n(Cc3cccc([N+](=O)[O-])c3)c2=O)cc1 | 1 | 102 | 101 | 23 | -4 | 1.1
CC(=O)N1CCN(c2ccc(NC(=O)c3ccc4c(c3)OCCO4)cc2)CC1 | 3 | 94 | 101 | -1 | 7 | 1.5
Cc1ccc(CSc2nnc(-c3ccco3)o2)cc1 | -6 | 125 | 106 | 53 | -27 | 3.9*
CCOc1ccc(OCc2cccc(C(=O)N3CCOCC3)c2)cc1 | 96* | 24 | 17 | -48 | 82* | 3.4*
CSc1nc2ccc(S(=O)(=O)N3CCOCC3)cc2s1 | -39 | 98 | 135* | 10 | 2 | 0.77
O=C(/C=C/Nc1ccc([N+](=O)[O-])cc1Br)c1cccc2ccccc12 | -10 | 96 | 109 | 149* | 5 | 1.7
CCC(=NCc1ccco1)c1c(C(F)(F)F)[nH]n(-c2nc3ccccc3s2)c1=O | 33 | 120 | 76 | 17 | -22 | 0.49
O=C(COc1ccccc1)Nc1ccccc1Cl | 14 | 132* | 96 | 70 | -37 | 1.6
CCn1c(CNC(=O)c2ccco2)nnc1SCC(=O)c1ccc(OC)cc1 | 3 | 99 | 99 | -5 | 0 | 1.3
COc1ccc(C(=O)OCC(=O)NC(=O)NC(C)C)cc1OC | 4 | 101 | 99 | 20 | -2 | 1.3
CCC(C)c1ccc(NC(=O)c2cccs2)cc1 (configuration not stated) | 36 | 130* | 73 | 150* | -33 | 11*
O=c1c2ccccc2n(Cc2cccc(F)c2)c(=O)n1C1CCCC1 | -1 | 100 | 106 | -3 | 0 | 0.74
Cc1cc(N2CC(C)OC(C)C2)nc(C(C)C)n1 (configuration not stated) | 9 | 98 | 98 | 12 | 0 | 1.1
Cc1ccc2nc(SC(C)C(=O)N3CCOCC3)[nH]c2c1 (configuration not stated) | -12 | 146* | 115 | 56 | -52 | 2.2
C/C(CC(=O)NC(C)(C)C)=N\NC(=O)c1ccccc1N | 5 | 129* | 97 | 35 | -32 | 1.3
COc1ccc(-c2cc(C(=O)N3CCN(Cc4ccccc4)CC3)no2)cc1OC | -5 | 107 | 110 | -1 | -9 | 0.88
Cc1ccc(C(=O)O/N=C(\N)c2ccc(Br)cc2)cc1 | 18 | 137* | 91 | 36 | -40 | 3.8*
Cc1ccc(-c2cn3c(n2)SCC3)cc1 | 23 | 141* | 82 | 107 | -45 | 4.1*
c1ccc(Nc2nc(-c3cccs3)cs2)nc1 | 8 | 136* | 95 | 181* | -38 | 9.6*
CCc1cc2c(Sc3nc4ccccc4s3)ncnc2s1 | -80 | 142* | 178* | -21 | -46 | 0.69
COc1ccc(NC(=S)Nc2cc(C)ccn2)c(OC)c1 | -44 | 145* | 141* | . | -50 | 2.4
Cc1ccc(OCC(=O)Nc2cccc(-c3nnc(-c4ccccc4)o3)c2)cc1 | 20 | 143* | 88 | 97 | -44 | 2.3
Cc1ccc(/C=C2\OC(=O)c3ccccc32)cc1 | -54 | 146* | 157* | 106 | -50 | 5.7*
CC(C)c1ccc(-c2nnc(N)s2)cc1 | 8 | 133* | 96 | 62 | -37 | 3.8*
SMILES | STAT3 inh | STAT1 act | STAT3 activator | APP 5'UTR act | STAT1 blocker | NF-kB expr up
CC(=O)c1sc(-c2cccc(Cl)c2)nc1C | 10 | 108 | 94 | 16 | -9 | 1.4
CCN(CC)c1ccc(/C=C2/C(=O)c3ccc(C(=O)O)cc3C2=O)cc1 | -10 | 130* | 106 | 7 | -33 | 2.5
O=C(/C=C/c1ccc(F)cc1)c1ccccc1Br | 15 | 92 | 89 | -1 | 9 | 1.8
O=C(N/N=C/C=C/c1ccco1)c1cccnc1 | -2 | 101 | 103 | 8 | -1 | 1
COc1ccc(-c2noc(-c3ccc4c(c3)OCO4)n2)cc1 | 17 | 122 | 88 | 23 | -24 | 3.9*
COC(=O)c1ccc(COc2ccc(/C=N/N3CCN(C)CC3)cc2)cc1 | -17 | 136* | 113 | 55 | -38 | 1.7
Nc1nc(NCc2cccs2)nn1-c1ccccc1 | -17 | 109 | 117 | -4 | -10 | .
CCN(CC)c1ccc(C=C2C(=O)OC3(CCCCC3)OC2=O)cc1 | 9 | 101 | 102 | -19 | -2 | 1.2
CNC(=S)N1N=C(c2ccc(C)cc2)CC1c1ccc(Cl)cc1 (configuration not stated) | 11 | 100 | 94 | 0 | 0 | 4.5*
Cc1ccc(-n2[nH]c(=O)c(-c3ccccn3)c2C)cc1 | 88* | 30 | 25 | 3 | 76* | 0.97
O=C(Nc1ccc2c(c1)OCCO2)c1oc2ccccc2c1NC(=O)C1CC1 | 15 | 111 | 88 | -6 | -11 | 1.2
C=CCN(c1ccc(Cl)cc1)S(=O)(=O)c1cccc(C(=O)O)c1 | 2 | 105 | 101 | 12 | -6 | 1.2
Cc1cccc2c(N)c3c(nc12)CCCC3 (tested in a mixture with another compound) | -8 | 118 | 109 | 19 | -22 | 1.8
CCc1ccc(C(N)=S)cc1 | 4 | 98 | 100 | -4 | 2 | 1.1
CS/C(N)=N/N=C/c1ccc([N+](=O)[O-])cc1 | -4 | 131* | 104 | 41 | -35 | 1.9
Clc1ccc(/C=C/c2nc3ccccc3[nH]2)c(Cl)c1 | 87* | 39 | 31 | 221* | 68* | 2
COC(=O)c1ccc(-c2ccc(F)cc2)nc1C | 7 | 132* | 94 | 128 | -36 | 1.3
O=C(CSC1=NCCN1)Nc1ccccc1[N+](=O)[O-] | -10 | 118 | 112 | -19 | -22 | 1.1
Cn1c2c(c(=O)n(C)c1=O)C1c3cc(Cl)ccc3OCC1CO2 (configuration not stated) | 0 | 107 | 101 | 13 | -8 | 1.3
CCCCOC(=O)c1cc(=O)[nH]c(=O)[nH]1 | 1 | 104 | 101 | 9 | -6 | 1
Clc1ncccc1-c1nc2ccccc2s1 | 2 | 124 | 100 | 30 | -26 | 1.8
Cn1c(-c2ccc3c(c2)OCO3)cnc1NCc1ccccc1 | 5 | 111 | 103 | 7 | -13 | 1.1
COc1cccc2c1C(=O)c1c(O)c3c(c(O)c1C2=O)C[C@@](O)(C(=O)CO)C[C@@H]3O[C@H]1C[C@H](N)[C@H](O)[C@H](C)O1 | -45 | 265* | 142* | -95 | -181 | 3.8*
CCCC12C(=O)C(C)(C(c3ccccc3)=C1c1ccccc1)C1C(=O)N(c3ccc(C)cc3)C(=O)C12 (configuration not stated) | -3 | 101 | 100 | 22 | 2 | 1.1
